ChEMBL document CHEMBL3352439, “γ-Butyrolactone, cytochalasin, cyclic carbonate, eutypinic acid, and phenalenone derivatives from the soil fungus Aspergillus sp. PSU-RSPG185” (J Nat Prod, 2014)
Calls of active or inactive are those of the source. The rule behind the calls is not given here.

Legend:
KB = experiment: Cytotoxicity against human KB cells by colorimetric method; type: functional, cell-based
How it was run: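 KB cells assayed by the method of O'Brien and coworkers; ellipticine as reference compound; IC50 derived.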

Vero = experiment: Cytotoxicity against african green monkey Vero cells by colorimetric method; type: cell-based; details: Chlorocebus sabaeus
How it was run: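 Vero cells assayed by a colorimetric method; ellipticine as reference compound; IC50 derived.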

Plasmodium falciparum = experiment: Antimalarial activity against multidrug-resistant Plasmodium falciparum K1 assessed as [3H]-hypoxanthine incorporation 24 to 42 hrs by scintillation counting analysis; type: functional, organism-based
How it was run: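 Microculture radioisotope technique against multidrug-resistant K1 parasites; dihydroartemisinin as reference drug.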

[1] = tested on: Mycobacterium tuberculosis; experiment: Antimicrobial activity against Mycobacterium tuberculosis H37Ra assessed as growth inhibition by green fluorescent protein-based fluorescent detection; type: functional, organism-based
How it was run: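 Growth inhibition read by GFP-based fluorescence; isoniazid as reference drug; result reported as MIC.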

Compound | IC50 (KB) [µM] | IC50 (Vero) [µM] | Activity (Plasmodium falciparum) | Activity [1] | inhibition (KB)
CO[C@@]1(C/C=C(\C)CC/C=C(\C)CC[C@@H](O)C(C)(C)O)C(=O)c2c(O)cc(C)c3c(O)c(C)c(O)c(c23)C1=O | 48.4 | 34.2 | inactive | inactive | –
COc1c(O)c2c3c(c(O)cc(C)c3c1O)C(=O)[C@](C)(C/C=C(\C)CC/C=C(\C)CC[C@@H](O)C(C)(C)O)C2=O | – | – | inactive | inactive | inactive
CC1=C[C@@H]2[C@H]3[C@H]([C@H](O)C(=O)[C@]24C(=O)N[C@@H](CC(C)C)[C@@H]4[C@@H]1C)[C@@H](O)CCC[C@]3(C)O | – | – | inactive | inactive | inactive
C=C(C)C#Cc1cc(C(=O)O)ccc1O | – | – | inactive | inactive | inactive
